Experimental data as given in the M2OR odorant receptor database.
Where a chain is given by its changes, count along the chain named.

Legend:
Details in all cases: stereoisomer not certain
OR2W1 (Homo sapiens) = target: T1, OR2W1 (Homo sapiens) (UniProt Q9Y3N9)
T1 sequence (whole entry): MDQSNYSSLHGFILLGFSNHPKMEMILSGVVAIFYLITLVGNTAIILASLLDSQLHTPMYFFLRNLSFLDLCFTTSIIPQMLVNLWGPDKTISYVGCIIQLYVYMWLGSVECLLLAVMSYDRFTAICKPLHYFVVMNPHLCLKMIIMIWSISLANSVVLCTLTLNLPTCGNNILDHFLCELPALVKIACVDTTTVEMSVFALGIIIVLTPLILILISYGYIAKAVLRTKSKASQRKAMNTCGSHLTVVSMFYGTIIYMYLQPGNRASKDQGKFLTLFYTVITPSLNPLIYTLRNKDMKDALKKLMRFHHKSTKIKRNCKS
Procedure, shortened: (§1)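 Transient luciferase assays in mammalian cell lines were common, though methods varied by source. The values come from published papers and their supplementary material, with extra details from the original authors when needed. Responsive refers to a measured signal the original authors judged statistically different from baseline, and non-responsive (inactive) to the remainder.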

OR2T4 (Homo sapiens) = target: T2, OR2T4 (Homo sapiens) (UniProt Q8NH00)
T2 sequence (whole entry): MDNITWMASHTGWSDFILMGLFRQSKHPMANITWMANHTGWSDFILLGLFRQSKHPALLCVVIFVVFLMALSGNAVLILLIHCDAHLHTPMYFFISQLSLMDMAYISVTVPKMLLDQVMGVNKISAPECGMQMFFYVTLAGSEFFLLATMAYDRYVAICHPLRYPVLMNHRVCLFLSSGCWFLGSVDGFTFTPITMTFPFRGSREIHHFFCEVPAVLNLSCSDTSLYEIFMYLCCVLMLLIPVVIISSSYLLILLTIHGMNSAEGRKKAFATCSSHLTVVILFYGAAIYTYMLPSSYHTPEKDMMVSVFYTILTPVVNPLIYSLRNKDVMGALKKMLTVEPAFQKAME
Procedure, shortened: as §1

OR2W1 [1] = system: T3, OR2W1
T3 sequence (whole entry): T1 sequence (whole entry) with D296N
Procedure, shortened: as §1

OR2W1 [2] = system: T4, OR2W1; remark: listed apart in the source
T4 sequence (whole entry): T1 sequence (whole entry) with M81V
Procedure, shortened: as §1
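Further: active if original authors judged signal statistically different from baseline.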

SMILES | odorant receptor agonist call (OR2W1 (Homo sapiens)) | odorant receptor agonist call (OR2T4 (Homo sapiens)) | odorant receptor agonist call (OR2W1 [1]) | odorant receptor agonist call (OR2W1 [2])
COc1nccnc1CC(C)C | inactive |  |  | 
CC=O | inactive |  |  | 
CCc1ccc(O)c(OC)c1 | inactive |  |  | 
CC(=O)Oc1ccccc1 | inactive |  |  | 
COC(=O)C(C)C | inactive |  |  | 
C=C(C)C1CCC(C)C(=O)C1 (stereo not drawn) | active |  |  | 
CC12CCC(CC1=O)C2(C)C (stereo not drawn) | inactive |  |  | 
CC=CC(=O)C1=C(C)CCCC1(C)C | inactive |  |  | 
CCOC(C)OCC | inactive |  |  | 
CCCCCCCC(=O)OCC | active | inactive | active | inactive
C=C(C)C1CC=C(C)CC1 (stereo not drawn) | active | inactive | active | active
CCC(=O)C1=NCCC1 | inactive |  |  | 
CC(C)CO | inactive |  |  | 
COC1=C(C)OC(C)C1=O (stereo not drawn) | inactive |  |  | 
CC(=O)O | inactive | inactive |  | 
CCCCCC(=O)CC | active |  |  | 
CCCCCCC(=O)[O-].[H+] | inactive | inactive |  | 
CCCCCCCCCC(=O)OCC | active | inactive | active | active
CCCCCCCCCS | active |  |  | 
CCCCCCC(C)=O | active |  |  | 
CSSSC | active |  |  | 

SMILES | odorant receptor agonist call (OR2W1 (Homo sapiens)) | odorant receptor agonist call (OR2T4 (Homo sapiens)) | odorant receptor agonist call (OR2W1 [1]) | odorant receptor agonist call (OR2W1 [2])
CC(=O)c1ccccc1N | inactive |  |  | 
O=C(O)C=Cc1ccc(O)cc1 | inactive |  |  | 
CCCCCCCC(=O)[O-].[H+] | active | inactive | active | inactive
CC(=O)OCCc1ccccc1 | active |  | active | active
CCOC(=O)CCSC | active |  | active | active
CSCc1ccco1 | active |  | active | active
CCOC(=O)C(C)C | inactive |  | active | inactive
CCCCC1OC(=O)CC1C (stereo not drawn) | active |  | active | active
C=C1CCC2(C(C)C)CC12 (stereo not drawn) | active |  | active | inactive
CCCCC=CC=CC=O | active |  | active | active
CC(C)(S)CCOC=O | active |  | active | active
CSSCc1ccco1 | active |  | active | active
c1coc(CSSCc2ccco2)c1 | active |  | active | active
CC(=O)CC(=O)CC(C)C | active |  |  | 
CCCCCC=CC=O | active |  | active | inactive
OCCCc1ccccc1 | active |  | active | active
SCc1cccs1 | active |  | active | active
CCCSSSCCC | active |  | active | inactive
CSSCc1ccccc1 | active |  | active | active
CCC(=O)C(C)S (stereo not drawn) | inactive |  |  | 
CCCCCC=CCCC=O | active |  | active | inactive
